pIC50: −log10 of the molar value.
system: K562; assay: Cytotoxicity against human K562 cells after 5 days by MTT assay; type: cell-based; details: K562, 120 h
Outline: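 K562 human chronic myelogenous leukaemia cells were cultured at 37 °C with drug for 5 days, and growth was read by MTT assay. IC50 was taken as the concentration giving 50% inhibition of cell growth.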

SMILES | pIC50
COc1ccc(/C=C(\F)C(=O)c2cc(OC)c(OC)c(OC)c2)cc1F | 6.11
COc1ccc(/C=C(\F)C(=O)c2cc(OC)c(OC)c(OC)c2)cc1O | 7.86
COc1ccc(/C=C(\F)C(=O)c2cc(OC)c(OC)c(OC)c2)cc1 | 6.41
COc1ccc(/C=C(\F)C(=O)c2cc(OC)c(OC)c(OC)c2)c(F)c1 | 5.92
COc1cc(C(=O)/C(C#N)=C/c2ccc(OC)c(OC)c2OC)cc(OC)c1OC | < 5.00
COc1cc(C(=O)/C(C#N)=C/c2ccc(C(F)(F)F)cc2)cc(OC)c1OC | < 5.00
COc1ccc(/C=C(\C#N)C(=O)c2cc(OC)c(OC)c(OC)c2)cc1Br | < 5.00
COc1ccc(/C=C(\C#N)C(=O)c2cc(OC)c(OC)c(OC)c2)cc1F | < 5.00
CCOC(=O)/C(=C/c1ccc(OC)c(O[Si](C)(C)C(C)(C)C)c1)C(=O)c1cc(OC)c(OC)c(OC)c1 | 5.37
CCOC(=O)/C(=C/c1ccc(OC)c(OC)c1)C(=O)c1cc(OC)c(OC)c(OC)c1 | < 5.00
COc1ccc(/C=C(\F)C(=O)c2cc(OC)c(OC)c(OC)c2)cc1Br | 5.22
COc1ccc(/C=C(\F)C(=O)c2cc(OC)c(OC)c(OC)c2)cc1OC | 5.92
COc1cc(C(=O)/C(F)=C/c2ccc(OC)c(OC)c2OC)cc(OC)c1OC | 5.00
CCOC(=O)/C(=C/c1ccc(OC)c(OC)c1OC)C(=O)c1cc(OC)c(OC)c(OC)c1 | < 5.00
COc1cc(C(=O)/C(F)=C/c2ccc3c(c2)OCO3)cc(OC)c1OC | 6.10
COc1ccc(/C=C(\C#N)C(=O)c2cc(OC)c(OC)c(OC)c2)cc1O[Si](C)(C)C(C)(C)C | < 5.00
COc1ccc(/C=C(\C#N)C(=O)c2cc(OC)c(OC)c(OC)c2)c(F)c1 | < 5.00
COc1ccc(/C=C(\C#N)C(=O)c2cc(OC)c(OC)c(OC)c2)cc1O | 5.38
COc1ccc(/C=C(\C#N)C(=O)c2cc(OC)c(OC)c(OC)c2)cc1 | < 5.00
COc1cc(C(=O)/C(C#N)=C/c2ccc3c(c2)OCO3)cc(OC)c1OC | < 5.00
CCOC(=O)/C(=C/c1ccc(OC)cc1)C(=O)c1cc(OC)c(OC)c(OC)c1 | < 5.00
CCOC(=O)/C(=C\c1ccc(OC)c(O)c1)C(=O)c1cc(OC)c(OC)c(OC)c1 | 6.06
COc1ccc(/C=C(\C#N)C(=O)c2cc(OC)c(OC)c(OC)c2)cc1OC | < 5.00

target: Tubulin; assay: Inhibition of tubulin; type: protein-complex assay, Homo sapiens; details: not given

pIC50 | SMILES
6.22 | COc1ccc(/C=C(\F)C(=O)c2cc(OC)c(OC)c(OC)c2)cc1O
5.34 | COc1ccc(/C=C(\F)C(=O)c2cc(OC)c(OC)c(OC)c2)cc1
5.74 | COc1ccc(/C=C(\C)C(=O)c2cc(OC)c(OC)c(OC)c2)cc1O
5.00 | COc1ccc(/C=C/C(=O)c2cc(OC)c(OC)c(OC)c2)cc1O

Source: ChEMBL document CHEMBL1139714, “Effects of alpha-substitutions on structure and biological activity of anticancer chalcones” (Bioorg Med Chem Lett, 2006)
